# Measurements published in PMC2199097 (The Journal of Experimental Medicine, 1997).
# System: CXCR4
# Experiment: Ca2+ mobilization assay in SupT1 cells
# Assay type: cell-based, human
# Conditions: SupT1 cells expressing CXCR4, Fura-2, 500 ng/ml SDF-1α, without ALX40-4C
# Summary of the method: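 SupT1 cells were loaded with 2.5 μM Fura-2/AM for 1 h at 37°C in the dark, allowed to efflux 15 min in PBS, then resuspended at 2 × 10⁶ cells/ml in Dulbecco's PBS with calcium and magnesium. Test compound (10–50 μM) was added, and SDF-1α (500 ng/ml) followed ∼90 s later. The Ca²⁺ signal was read on a luminescence spectrometer.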
substance,measurement,value
SDF-1α: the chemokine stromal-derived factor (SDF)-1α (Peprotech),Ca2+ mobilization response to SDF-1α,normally respond to SDF-1α
